According to ChEMBL document CHEMBL4002555, “Bioactive Pentacyclic Triterpenoids from the Leaves of Cleistocalyx operculatus” (J Nat Prod, 2016):

How the values were obtained:
[1] = Cytotoxicity against mouse RAW264.7 cells assessed as growth inhibition at 50 uM after 72 hrs by MTT assay relative to control; format: cell-based; settings: read-out: GI
[2] = test system: RAW264.7; experiment: Anti-inflammatory activity in mouse RAW264.7 cells assessed as inhibition of LPS-induced TNF-alpha production at 2 uM pretreated for 1 hr followed by LPS stimulation measured after 24 hrs by ELISA relative to control; format: functional
In short: (§1)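 LPS-stimulated RAW 264.7 macrophages, with IL-6 and TNF-α production read separately. Test concentrations were 0.4, 2, 10 and 50 μM, and dexamethasone was the reference drug. Results are given as percent inhibition of cytokine production.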

[3] = test system: NCI-N87; experiment: Cytotoxicity against human NCI-N87 cells after 72 hrs by MTT assay; format: functional, cell-based; settings: NCI-N87, 72 h
In short: (§2)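 MTT growth-inhibition assay in human HepG2 hepatocellular, NCI-N87 gastric and MCF-7 breast carcinoma lines, with a doxorubicin positive control. IC50 values are means ± SD from three individual experiments; >10.0 μM was taken as noncytotoxic.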

[4] = test system: RAW264.7; experiment: Anti-inflammatory activity in mouse RAW264.7 cells assessed as inhibition of LPS-induced IL-6 production at 2 uM pretreated for 1 hr followed by LPS stimulation measured after 24 hrs by ELISA relative to control; format: functional; in short: as §1
[5] = test system: RAW264.7; experiment: Anti-inflammatory activity in mouse RAW264.7 cells assessed as inhibition of LPS-induced IL-6 production at 10 uM pretreated for 1 hr followed by LPS stimulation measured after 24 hrs by ELISA relative to control; format: functional; in short: as §1
[6] = test system: HepG2; experiment: Cytotoxicity against human HepG2 cells after 72 hrs by MTT assay; format: functional, cell-based; settings: HepG2, 72 h; in short: as §2
[7] = test system: MCF7; experiment: Cytotoxicity against human MCF7 cells after 72 hrs by MTT assay; format: functional, cell-based; settings: MCF7, 72 h; in short: as §2
[8] = test system: RAW264.7; experiment: Anti-inflammatory activity in mouse RAW264.7 cells assessed as inhibition of LPS-induced TNF-alpha production at 10 uM pretreated for 1 hr followed by LPS stimulation measured after 24 hrs by ELISA relative to control; format: functional; in short: as §1
[9] = test system: RAW264.7; experiment: Anti-inflammatory activity in mouse RAW264.7 cells assessed as inhibition of LPS-induced IL-6 production at 50 uM pretreated for 1 hr followed by LPS stimulation measured after 24 hrs by ELISA relative to control; format: functional; in short: as §1
[10] = test system: RAW264.7; experiment: Anti-inflammatory activity in mouse RAW264.7 cells assessed as inhibition of LPS-induced TNF-alpha production at 50 uM pretreated for 1 hr followed by LPS stimulation measured after 24 hrs by ELISA relative to control; format: functional; in short: as §1
[11] = Cytotoxicity against mouse RAW264.7 cells assessed as growth inhibition at 10 uM after 72 hrs by MTT assay relative to control; format: cell-based; settings: read-out: GI
[12] = test system: RAW264.7; experiment: Anti-inflammatory activity in mouse RAW264.7 cells assessed as inhibition of LPS-induced TNF-alpha production at 0.4 uM pretreated for 1 hr followed by LPS stimulation measured after 24 hrs by ELISA relative to control; format: functional; in short: as §1
[13] = test system: RAW264.7; experiment: Anti-inflammatory activity in mouse RAW264.7 cells assessed as inhibition of LPS-induced IL-6 production at 0.4 uM pretreated for 1 hr followed by LPS stimulation measured after 24 hrs by ELISA relative to control; format: functional; in short: as §1

Row | SMILES | inhibition at 72 h, 50 µM [1] [%] | inhibition at 2 µM [2] [%] | IC50 [3] [µM] | inhibition at 2 µM [4] [%] | inhibition at 10 µM [5] [%] | IC50 [6] [µM] | IC50 [7] [µM] | inhibition at 10 µM [8] [%] | inhibition at 50 µM [9] [%] | inhibition at 50 µM [10] [%] | inhibition at 72 h, 10 µM [11] [%] | inhibition at 0.4 µM [12] [%] | inhibition at 0.4 µM [13] [%]
1 | CC1(C)CC[C@]2(C(=O)O)CC[C@]3(C)C(=C[C@@H](O)[C@@H]4[C@@]5(C)C[C@@H](O)[C@H](O)[C@@](C)(CO)[C@@H]5CC[C@]43C)[C@@H]2C1 | < 5 | 53.7 | > 10 | 68.1 | 69.9 | > 10 | > 10 | 57.7 | 74.9 | 65.6 |  |  | 
2 | COC(=O)[C@]12CCC(C)(C)CC1=C1CC[C@@H]3[C@@]4(C)CC[C@H](O)C(C)(C)[C@@H]4CC[C@@]3(C)[C@]1(C(=O)O)CC2 |  |  | 5.1 |  |  | 5 | > 10 |  |  |  |  |  | 
3 | C[C@H]1[C@@H]2[C@H]3CC[C@@H]4[C@@]5(C)CC[C@H](O)C(C)(C)[C@@H]5CC[C@@]4(C)[C@]3(C)CC[C@@]23C[C@@H](O)[C@]1(C)OC3=O |  | < 50 | 7.3 | < 50 | < 50 | > 10 | > 10 | < 50 | < 50 | < 50 | < 5 | < 50 | < 50
4 | C[C@H]1[C@H](C)CC[C@]2(C(=O)O)CC[C@]3(C)C(=C[C@@H](O)[C@@H]4[C@@]5(C)C[C@@H](O)[C@H](O)[C@@](C)(CO)[C@@H]5CC[C@]43C)[C@H]12 |  | < 50 | > 10 | < 50 | < 50 | > 10 | > 10 | < 50 | < 50 | < 50 | < 5 | < 50 | < 50
5 | CC1=CC[C@]2(C(=O)O)CC[C@]3(C=O)[C@H](CC[C@@H]4[C@@]5(C)CC[C@H](O)C(C)(C)[C@@H]5CC[C@]43C)[C@H]2[C@@H]1C |  | 14.1 | > 10 | 19.2 | 53.8 | > 10 | > 10 | 35.9 |  |  | < 5 | 14.8 | 23.6
6 | C=C1CC[C@]2(C(=O)O)CC[C@]3(C)C(=CC[C@@H]4[C@@]5(C)C[C@@H](O)[C@H](O)C(C)(C)[C@@H]5CC[C@]43C)[C@@H]2[C@H]1C |  | < 50 | > 10 | < 50 | < 50 | > 10 | > 10 | < 50 | < 50 | < 50 | < 5 | < 50 | < 50
7 | COC(=O)[C@@]12CC[C@]3(C(=O)O)[C@H](CC[C@@H]4[C@@]5(C)CC[C@H](O)C(C)(C)[C@@H]5CC[C@]43C)[C@@H]1[C@@H](C)C(C)=C[C@H]2O |  | < 50 | > 10 | < 50 | < 50 | > 10 | > 10 | < 50 | < 50 | < 50 | < 5 | < 50 | < 50
8 | C=C1CC[C@]2(C(=O)O)CC[C@]3(C)C(=C[C@@H](O)[C@@H]4[C@@]5(C)C[C@@H](O)[C@H](O)[C@@](C)(CO)[C@@H]5CC[C@]43C)[C@@H]2[C@H]1C |  | < 50 | > 10 | < 50 | < 50 | > 10 | > 10 | < 50 | < 50 | < 50 | < 5 | < 50 | < 50
9 | CC1=CC[C@]2(C(=O)O)CC[C@]3(C)[C@H](CC[C@@H]4[C@@]5(C)CC[C@H](O)C(C)(C)[C@@H]5CC[C@]43C)[C@H]2[C@@H]1C |  |  | 2.4 |  |  | 1.9 | 4.3 |  |  |  |  |  | 
10 | C=C1CC[C@]2(C(=O)O)CC[C@]3(C)C(=CC[C@@H]4[C@@]5(C)C[C@@H](O)[C@H](O)[C@@](C)(CO)[C@@H]5CC[C@]43C)[C@@H]2[C@H]1C [ACTINIDIC ACID] |  | < 50 | > 10 | < 50 | < 50 | > 10 | > 10 | < 50 | < 50 | < 50 | < 5 | < 50 | < 50
11 | CC1(C)CC[C@]2(C(=O)O)CC[C@]3(C)C(=CC[C@@H]4[C@@]5(C)C[C@@H](O)[C@H](O)[C@@](C)(CO)[C@@H]5CC[C@]43C)[C@@H]2C1 [ARJUNOLIC ACID] |  | < 50 | > 10 | < 50 | < 50 | > 10 | > 10 | < 50 | < 50 | < 50 | < 5 | < 50 | < 50
12 | C[C@H]1[C@H](C)CC[C@]2(C(=O)O)CC[C@]3(C)C(=CC[C@@H]4[C@@]5(C)C[C@@H](O)[C@H](O)[C@@](C)(CO)[C@@H]5CC[C@]43C)[C@H]12 [ASIATIC ACID] |  | < 50 | > 10 | < 50 | < 50 | > 10 | > 10 | < 50 | < 50 | < 50 | < 5 | < 50 | < 50
13 | C[C@H]1[C@H](C)CC[C@]2(C(=O)O)CC[C@]3(C)C(=CC[C@@H]4[C@@]5(C)C[C@@H](O)[C@H](O)C(C)(C)[C@@H]5CC[C@]43C)[C@H]12 [COROSOLIC ACID] |  | < 50 | 4.4 | < 50 | < 50 | > 10 | > 10 | < 50 | < 50 | < 50 | < 5 | < 50 | < 50
14 | C[C@@H]1C[C@H]2[C@@H]3CCC4=CC(=O)C=C[C@]4(C)[C@@]3(F)[C@@H](O)C[C@]2(C)[C@@]1(O)C(=O)CO [DEXAMETHASONE] |  | 71.8 |  | 75.9 | 80.4 |  |  | 79.2 | 84.9 | 86.1 |  |  | 
15 | COc1cccc2c1C(=O)c1c(O)c3c(c(O)c1C2=O)C[C@@](O)(C(=O)CO)C[C@@H]3O[C@H]1C[C@H](N)[C@H](O)[C@H](C)O1 [DOXORUBICIN] |  |  | 1.6 |  |  |  |  |  |  |  |  |  | 
16 | C=C1[C@@H](O)[C@H](O)C[C@]2(C)[C@H]3CC=C4[C@@H]5[C@@H](C)[C@H](C)CC[C@]5(C(=O)O)CC[C@@]4(C)[C@]3(C)CC[C@@H]12 [ILEKUDINOL B] |  |  | 9.1 |  |  | > 10 | > 10 |  |  |  |  |  | 
17 | CC1(C)CC[C@]2(C(=O)O)CC[C@]3(C)C(=CC[C@@H]4[C@@]5(C)C[C@@H](O)[C@H](O)C(C)(C)[C@@H]5CC[C@]43C)[C@@H]2C1 [MASLINIC ACID] |  | < 50 | > 10 | < 50 | < 50 | > 10 | > 10 | < 50 | < 50 | < 50 | < 5 | < 50 | < 50
18 | CC1(C)CC[C@]2(C(=O)O)CC[C@]3(C)C(=CC[C@@H]4[C@@]5(C)CC[C@H](O)C(C)(C)[C@@H]5CC[C@]43C)[C@@H]2C1 [OLEANOLIC_ACID] |  |  | > 10 |  |  | > 10 | > 10 |  |  |  |  |  | 
19 | C[C@H]1[C@H](C)CC[C@]2(C(=O)O)CC[C@]3(C)C(=CC[C@@H]4[C@@]5(C)CC[C@H](O)C(C)(C)[C@@H]5CC[C@]43C)[C@H]12 [URSOLIC ACID] |  |  | 4.2 |  |  | > 10 | 6.6 |  |  |  |  |  | 
